MT1-MMP act inh: inhibitors of human MT1-MMP activation. GFP/RFP ratio change, % at 20 µM. 0.061% of 360,000 active. P50281. AID 651647. HT1080 RFP-PRO-GFP cells, GFP/RFP ratio fluorescence, overnight; percent of plate control window, DMSO zero;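 active = GFP/RFP ratio change of at least 30% with cell ATP level not reduced by more than half and red fluorescence within 50% of control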
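Material – HT1080 RFP-PRO-GFP cells · Control set – DMSO wells and RFP-L50D-GFP cells · Incubation – overnight cell settling, then overnight compound exposure, 37 °C, 5% CO2 · Compound dosing – single-point 20 µM compound, 1% DMSO · Read-out – GFP/RFP fluorescence ratio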
SENP1 FRET inh: inhibitors of human SENP1 SUMO protease catalytic domain; 0.21% of 360,000 active; inhibition, % at 10 µM; AID 624204; Q9P0U3; recombinant SENP1 catalytic domain, CyPet-SUMO1-YPet FRET cleavage;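 active = inhibition at least 30% at 10 µM, raw YFP signal under a set limit, fluorescence ratio 0.5 to 1.5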
Target sequence (Q9P0U3 419-644 limits assumed): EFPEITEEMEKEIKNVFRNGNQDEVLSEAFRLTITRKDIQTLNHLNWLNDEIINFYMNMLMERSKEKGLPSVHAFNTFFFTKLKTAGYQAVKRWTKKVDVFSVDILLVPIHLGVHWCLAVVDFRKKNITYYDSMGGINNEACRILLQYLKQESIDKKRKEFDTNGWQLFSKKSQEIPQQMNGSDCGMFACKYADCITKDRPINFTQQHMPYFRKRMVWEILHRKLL
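Controls: no-enzyme wells low, DMSO-plus-enzyme wells high control. Test system: human recombinant His6-tagged SENP1 catalytic domain enzyme. Reagent: SFCypet-SUMO1-SFYpet FRET protein substrate, 25 nM final. Doses: one dose per compound, 10 µM, 0.5% DMSO. Detection: FRET, CFP and YFP emission. Timing: 50 min reaction at room temperature.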
CendR NRP1 mod: NRP-1/CendR interaction modulation; O14786; inhibition, % at 25 µM; 0.85% of 360,000 active; AID 602438; FAM-RPARPAR peptide binding to NRP-1, fluorescence polarization;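 active = inhibition or corrected inhibition above about 18%, plus a signal ratio from 0.5 to 1.5, limit read from the data, passing the limit was not always enough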
MIN6 prolif: inducers of beta-cell replication in MIN6 cells; 0.29% of 330,000 active; proliferation, % at 10 µM; MIN6 cells proliferation, ATPlite luminescence, 48 h; cells starved in 0.2% serum; 100% = growth in 10% serum;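 active = compounds whose signal lies at least 3.5 SD above the mean of all wells on their plate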
Myeloid diff 2: promotes myeloid progenitor differentiation | 1% of 360,000 active | ER-HoxA9 myeloid progenitors, lysozyme-GFP differentiation, flow cytometry | calls only at 10 µM | AID 624256;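 active = normalized GFP-positive differentiation at or above the plate's own cutoff, the solvent-only control mean plus 3 SD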;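 also: cells exposed to compound for four days before flow analysis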
DAGLB inh: diacylglycerol lipase beta (human) inhibition | Q8NCG7 | HEK293T DAGLB membrane lysate, EnzChek fluorogenic substrate | inhibition, % at 5.17 µM | 0.059% of 340,000 active | AID 504411; in the data active = inhibition above about 34%
Myeloid diff CP1: myeloid differentiation induction; shares compounds with Myeloid diff 2; ER-HoxA9 myeloid progenitors, GFP/Mac1 double-positive flow; calls only; 2% of 2,300 active;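 active = share of green or green-and-red cells above 9 and 9% in run 1 or 4 and 3% in run 2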
GFP autofluor: counter-screen for myeloid differentiation promoters: compound fluorescence | shares compounds with Myeloid diff 2 | ER-HoxA9 myeloid progenitors, no estrogen, GFP autofluorescence flow cytometry; vehicle wells 0%, positive control 100% | fluorescence response, % (no concentration beside the values) | 7.4% of 2,300 active;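 active = over 5% cells positive for green fluorescent reporter, or over 2% positive for both it and APC stain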
A number is an active result; . = inactive; ? = inconclusive; / = no result given; + = active, no number. This is a sample that favours compounds with a hit; in the whole collection about 2.4% have one here.

SMILES	MT1-MMP act inh	SENP1 FRET inh	CendR NRP1 mod	MIN6 prolif	Myeloid diff 2	DAGLB inh	Myeloid diff CP1	GFP autofluor
Cc1nc2nc(CCNS(=O)(=O)c3ccc(Cl)cc3)cn2nc1C	.	.	.	.	?	.	/	/
Cn1c(Oc2ccccc2)c(C=O)c2ccccc21	.	.	.	.	.	.	/	/
O=C(NCC1COc2ccccc2O1)c1ccc(Br)s1 (stereo unspecified)	.	.	.	.	.	.	/	/
COc1cccc(CN2c3ccc(Br)cc3C(=O)CS2(=O)=O)c1	.	.	.	.	.	.	/	/
CCc1ccc(-c2nc(SCC(=O)N3CCOCC3)n[nH]2)cc1	.	.	.	.	+	.	.	14
O=C(c1cc2c(s1)-c1ccccc1OC2)N1CCCC1	.	.	.	.	.	.	.	.
COc1ccc(C(=O)NCC(=O)OCc2ccc(Cl)cc2Cl)cc1OC	.	.	.	.	.	.	/	/
Cc1cc(C)nc(-n2ncc3c2CC(c2ccc(F)cc2)CC3=O)n1 (stereo unspecified)	.	.	.	.	.	.	.	.
CC1(C)CC(=O)c2c(O)cc(OCC(=O)Nc3ccc(CCO)cc3)cc2O1	.	.	.	.	.	.	/	/
CCOC(=O)Cc1csc(NC(=O)c2sc3nc4cc(C)ccc4cc3c2N)n1	.	.	.	.	.	.	.	.
CCn1c2ccccc2c2cc(NC(=O)c3cccc(OC)c3)ccc21	.	.	.	.	.	.	/	/
CCN1CCN(c2ccc(S(=O)(=O)N3CCCCC3)cc2NC(=O)/C=C/c2ccc(Cl)cc2)CC1	.	.	.	/	+	.	.	16
Cc1cc(C(=O)c2ccccc2)cc(C)c1O	.	.	.	/	.	.	/	/
CCc1nc2ccc(C(=O)N3CCN(S(=O)(=O)CC)CC3)cn2c1N(CC)Cc1cccc(Br)c1	.	.	.	/	.	/	/	/
CSc1ccccc1NC(=O)Nc1ccc(Cl)cc1	.	.	.	.	.	.	.	.
CS(=O)(=O)Nc1cccc(NC(=O)C2Cc3c(-c4ccccc4)ccnc3O2)c1 (stereo unspecified)	.	.	.	/	+	/	.	.
C#Cc1ccc([C@H]2C=C(C(=O)NCc3nc4ccccc4[nH]3)O[C@@H](OCc3ccc(CO)cc3)C2)cc1	.	.	.	.	.	.	.	.
COc1ccc(C)cc1NC(=O)n1ncc2cc(Cl)ccc21	.	.	.	.	+	.	+	.
COc1cc(NC(=S)NC2CC(C)(C)NC(C)(C)C2)c(OC)cc1Cl	.	.	.	.	.	.	/	/
CCOC(=O)N/N=C/c1ccc(F)cc1F	.	.	.	.	.	.	/	/
COc1ccc(-c2c(C)nn3c(N4CCCCCC4)cc(C)nc23)cc1OC	.	.	.	.	.	.	/	/
O=C(C1=C(O)C(=O)N(CCN2CCOCC2)C1c1ccc(F)cc1)c1cc2ccccc2o1 (stereo unspecified)	.	.	.	.	.	.	/	/
O=C(NCc1ccco1)c1ccc2c(c1)N(Cc1ccccc1)CCS2	.	.	.	.	.	.	.	.
O=C(Cc1ccccc1)N/N=C/c1ccc(-c2ccc([N+](=O)[O-])cc2)o1	.	.	.	.	+	.	.	.
Cn1c(Cn2cnc3ccccc32)nc2ccccc21	.	.	.	.	.	.	/	/
SMILES	MT1-MMP act inh	SENP1 FRET inh	CendR NRP1 mod	MIN6 prolif	Myeloid diff 2	DAGLB inh	Myeloid diff CP1	GFP autofluor
O=C(NC(c1ccc(Cl)cc1)c1ccsc1)C1CCN(Cc2cccc(Cl)c2)CC1 (stereo unspecified)	.	.	.	/	.	/	/	/
CCN1CCN(CCCNC(=O)CS(=O)(=O)Cc2nc(-c3cccc(OC)c3)oc2C)CC1	.	.	.	.	.	.	.	.
N#Cc1ccsc1NC(=O)C1CC(=O)N(Cc2ccccc2)C1 (stereo unspecified)	.	.	.	.	.	.	.	.
COc1ccc(CN2C(=O)/C(=C/c3ccncc3)SC2=S)cc1	.	.	.	.	.	.	/	/
C=CCOc1cccn2c(N(C)C(=O)c3ccccc3F)c(CC)nc12	.	.	.	/	.	/	/	/
COc1ccc(CNc2ccccc2)cc1Br	.	.	.	.	.	.	.	.
COc1cccc(-c2cc(NC=O)c3ncc(-c4cccc(C(=O)N(C)C)c4)n3c2)c1	.	.	.	/	.	/	/	/
Cc1ccc(S(=O)(=O)NCCC(=O)NCC(c2cccs2)N(C)C)cc1 (stereo unspecified)	.	.	.	.	.	.	/	/
CC1=C(C(=O)OC(C)C)C(c2cccs2)N2C(=O)CCSC2=N1 (stereo unspecified)	.	.	.	.	.	.	.	.
O=C(CN(C(=O)CCC(=O)Nc1nccs1)c1ccc(F)cc1)NCC1CCCO1 (stereo unspecified)	.	.	.	.	.	.	/	/
CCOC(=O)Cc1csc(NC(=O)c2ccc(Br)o2)n1	.	.	.	.	.	.	/	/
COc1ccccc1-n1c(=S)sc2c(=O)n(Cc3ccco3)c(SC)nc21	.	.	.	.	.	.	.	.
Cc1nc(NC(=O)c2ccc(Br)s2)sc1C(=O)N(C)C	.	.	.	.	.	.	.	.
CCC(C)[C@H](NC(=O)[C@@H]1Cc2c([nH]c3ccccc23)C2c3ccccc3C(=O)N21)C(=O)N1CCC[C@@H]1C(=O)O (stereo partly specified)	.	.	.	.	.	.	/	/
O=C(Nc1ccc(-c2nc3c(ccc4ccccc43)o2)cc1)c1ccco1	.	.	.	.	+	.	.	.
CSc1nc(-c2ccco2)cc(C(F)(F)F)c1C#N	.	.	.	.	.	.	/	/
CC(C)N(CC#CCC(O)(c1ccccc1)c1ccccc1)C(C)C	.	.	.	.	.	.	.	.
Cc1c(Cl)cccc1N/C(=N/S(=O)(=O)c1cccs1)c1ccccc1	.	.	.	.	.	.	/	/
CC(=O)n1cc(C2C(=O)CCCC2=O)c2ccccc21	.	.	.	.	.	.	.	.
CCN(CC)c1ccc(/C=C2\CCC(/C=C(\C#N)C(=O)Nc3ccccc3F)=C2N2CCOCC2)cc1	.	.	.	/	.	.	.	5.5
Cc1ccc(C2=NN(CC(=O)NCc3ccccn3)C(=O)CC2)cc1	.	.	.	.	.	.	/	/
CCN1C(=O)/C(=c2\o/c(=C3\C=Cc4ccccc4N3CC)c(=O)n2CC)SC1=S	.	.	.	/	.	.	/	/
c1cc(-c2cc3nc(NC4CCCCC4)ccn3n2)ccc1OCCN1CCOCC1	.	.	.	/	.	/	.	.
